Data: ChEMBL document CHEMBL1126809, “Effects of solvation on the ionization and conformation of raclopride and other antidopaminergic 6-methoxysalicylamides: insight into the pharmacophore” (J Med Chem, 1993)

How the values were obtained:
[1] = Dissociation constants determined by potentiometry at 25 degree celsius (phenolic group); assay type: physicochemical
Outline: (§1)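 Potentiometric titration at 25 ± 1 °C with ionic strength held at 0.1 M by KCl. Excess HCl added, then back-titrated with 0.01 N NaOH. Curves run in triplicate. pKa derived by non-logarithmic linearization of the titration curve, corrected for dilution during titration.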

[2] = Dissociation constants determined by potentiometry at 25 degree celsius (Amino group); assay type: physicochemical; outline: as §1
[3] = The isoelectric point (pI) as the arithmetic mean of pKa1 and pKa2; assay type: physicochemical
[4] = Percent of zwitter ion formed, was determined at pH 7.4; assay type: ADME

CCc1ccc(OC)c(C(=O)NC[C@@H]2CCCN2CC)c1O
PKa1 [1]: 8.71 | PKa2 [2]: 9.57 | pI [3]: 9.14 | Z [4]: 5%

CCN1CCC[C@H]1CNC(=O)c1c(OC)ccc(Cl)c1O
PKa1 [1]: 7.13 | PKa2 [2]: 9.66 | pI [3]: 8.4 | Z [4]: 65%

CCN1CCC[C@H]1CNC(=O)c1c(OC)ccc([N+](=O)[O-])c1O
PKa1 [1]: 5.81 | PKa2 [2]: 9.16 | pI [3]: 7.49 | Z [4]: 96%

CCc1cc(Cl)c(O)c(C(=O)NC[C@@H]2CCCN2CC)c1OC
PKa1 [1]: 6.88 | PKa2 [2]: 9.6 | pI [3]: 8.24 | Z [4]: 76%

CCN1CCC[C@H]1CNC(=O)c1c(O)c(Br)cc(Br)c1OC
PKa1 [1]: 5.94 | PKa2 [2]: 9.18 | pI [3]: 7.56 | Z [4]: 95%

COc1c(Cl)cc(Cl)c(O)c1C(=O)NC1CCN(C)CC1
PKa1 [1]: 5.96 | PKa2 [2]: 9.12 | pI [3]: 7.54 | Z [4]: 95%

CCc1cc(CC)c(OC)c(C(=O)NC[C@@H]2CCCN2CC)c1O
PKa1 [1]: 7.28 | PKa2 [2]: 9.55 | pI [3]: 8.42 | Z [4]: 56%

CCN1CCC[C@H]1CNC(=O)c1c(O)cccc1OC
PKa1 [1]: 8.7 | PKa2 [2]: 9.56 | pI [3]: 9.13 | Z [4]: 5%

CCc1cc(Cl)c(OC)c(C(=O)NC[C@@H]2CCCN2CC)c1O [ETICLOPRIDE]
PKa1 [1]: 6.93 | PKa2 [2]: 9.67 | pI [3]: 8.3 | Z [4]: 74%

CCN1CCC[C@H]1CNC(=O)c1c(O)c(Cl)cc(Cl)c1OC [RACLOPRIDE]
PKa1 [1]: 5.81 | PKa2 [2]: 9.21 | pI [3]: 7.51 | Z [4]: 96%
